Experimental data taken from ChEMBL document CHEMBL1141604, “Benzenesulfonamide indole inhibitors of cytosolic phospholipase A2alpha: optimization of in vitro potency and rat pharmacokinetics for oral efficacy” (Bioorg Med Chem, 2008).

Experiments:
[1] = Clearance in Beagle dog at 2 mg/kg, iv; type: ADME, organism-based, Canis lupus familiaris; design: dose 2 mg/kg, route intravenous; conditions: in vivo
Method in brief: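 Male Beagle dogs, 8.5–13.0 kg, n = 3, fasted overnight, given 2 mg/kg iv in 20% DMSO/80% PEG-200. Saphenous blood sampled over 24 h and plasma acidified to about pH 4. Analysed by LC/MS/MS with internal standard. Clearance by non-compartmental methods.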

Blood [2] = assay: Inhibition of LTB4 production in human whole blood assay; type: functional, tissue-based
Method in brief: (§1)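 Heparinized blood from healthy male volunteers (3 donors). Aliquots preincubated 15 min at 37 °C with compound in DMSO, then stimulated 15 min with 30 µM A23187 (final). Reaction stopped with 20 mM EDTA; plasma proteins precipitated with cold methanol. TXB2, LTB4, PGE2 and PGF2α measured by immunoassay kit; IC50 derived.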

Ovis aries [3] = assay: Effect on Ascaris suum-induced late phase-bronchoconstriction in naturally sensitized sheep model assessed as increase in specific lung resistance at 1 mg/kg, po bid for 5 days; type: functional
Method in brief: (§2)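 Naturally sensitized sheep challenged via the airways with Ascaris suum antigen. Pulmonary resistance recorded breath by breath using the esophageal balloon technique. Oral doses given in Phosal stock diluted with water, 0.25 mL/kg. Dosing BID before challenge and on challenge day, 2 h before and 8 h after. Early and late responses expressed as mean maximum % increase in specific lung resistance, compared with each sheep's historical control.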

[4] = Oral bioavailability in Beagle dog at 5 mg/kg administered through Phosal formulation; type: ADME, organism-based, Canis lupus familiaris; conditions: in vivo
Method in brief: (§3)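 Fasted male Beagle dogs (n = 3) dosed orally in MC/TW or Phosal formulation, volume 4 or 6 mL/kg. Saphenous plasma collected over 24 h and measured by LC/MS/MS. F calculated as the dose-normalized oral/iv AUC ratio against 2 mg/kg iv.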

[5] = Oral bioavailability in Sprague-Dawley rat at 25 mg/kg administered through MC/TW formulation; type: ADME, organism-based; conditions: in vivo
Method in brief: (§4)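 Overnight-fasted male Sprague-Dawley rats (n = 3) gavaged in MC/TW or Phosal vehicle; compound at 37.5 mg/mL, diluted with water, dosed at 4 mL/kg. Jugular blood taken over 24 h; plasma analysed by LC/MS/MS. F calculated as the dose-normalized oral/iv AUC ratio, iv reference 2 mg/kg.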

Ovis aries [6] = assay: Effect on Ascaris suum-induced late phase-bronchoconstriction in naturally sensitized sheep model assessed as increase in specific lung resistance at 3 mg/kg, po bid for 2 days; type: functional; method in brief: as §2
Ovis aries [7] = assay: Effect on Ascaris suum-induced early phase-bronchoconstriction in naturally sensitized sheep model assessed as increase in specific lung resistance at 3 mg/kg, po bid for 2 days; type: functional; method in brief: as §2
[8] = Clearance in Sprague-Dawley rat at 2 mg/kg, iv; type: ADME, organism-based; design: dose 2 mg/kg, route intravenous; conditions: in vivo
Method in brief: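 Male Sprague-Dawley rats, 200–300 g, n = 3, given a single 2 mg/kg tail-vein bolus in 50% PEG-400/50% DMSO. Blood drawn via jugular cannula over 24 h and plasma acidified with HCl. Plasma levels measured by LC/MS/MS after acetonitrile precipitation with internal standard; quantitation limit 5 ng/mL. Clearance from non-compartmental analysis.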

[9] = Oral bioavailability in Beagle dog at 5 mg/kg administered through MC/TW formulation; type: ADME, organism-based, Canis lupus familiaris; conditions: in vivo; method in brief: as §3
Ovis aries [10] = assay: Effect on Ascaris suum-induced late phase-bronchoconstriction in naturally sensitized sheep model assessed as increase in specific lung resistance at 10 mg/kg, iv bid for 1 day; type: functional
Rattus norvegicus [11] = assay: Antiinflammatory activity against carrageenan-induced paw edema in Sprague-Dawley rat decrease in paw volume at 25 mg/kg, po administered through MC/TW formulation; type: functional; design: scale not given: the % may be the effect or the level left
Method in brief: (§5)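 Male Sprague-Dawley rats, 190–250 g, n = 10 per group, housed 1 week beforehand. Left hind paw volume measured by plethysmometer before oral dosing in Phosal or MC/TW (0.5% methylcellulose, 2% Tween 80) vehicle. Two hours after dosing, 60 µL of 1% carrageenan in saline injected subplantar. Paw volume remeasured 3 h later; percent inhibition of swelling calculated versus vehicle.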

[12] = Selectivity for human cPLA2-alpha over COX1
[13] = Selectivity for human cPLA2-alpha over COX2
[14] = Oral bioavailability in Sprague-Dawley rat at 25 mg/kg administered through Phosal formulation; type: ADME, organism-based; conditions: in vivo; method in brief: as §4
Ovis aries [15] = assay: Effect on Ascaris suum-induced early phase-bronchoconstriction in naturally sensitized sheep model assessed as increase in specific lung resistance at 10 mg/kg, iv bid for 1 day; type: functional
[16] = Inhibition of human cPLA2-alpha assessed as cleavage of 7-hydroxycoumarinyl-gamma-linolenate
Method in brief: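 Substrate 90 µM GLU with 120 µM DTPC. Compounds in DMSO tested in duplicate. Fluorescence (ex 355/em 460 nm) read every 4 min for 84 min; inhibition from slope. IC50 averaged from at least two independent runs.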

Ovis aries [17] = assay: Effect on Ascaris suum-induced early phase-bronchoconstriction in naturally sensitized sheep model assessed as increase in specific lung resistance at 1 mg/kg, po bid for 5 days; type: functional; method in brief: as §2
[18] = Binding affinity at human cPLA2-alpha by isothermal calorimetry
Method in brief: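 ITC at 30 °C. Purified human cPLA2α dialyzed into 50 mM Hepes pH 7.4, 0.3 mM EDTA, 1 mM CaCl2, 300 mM KCl. Cell held 2.5 µM protein with 1% DMSO and 940 µM Triton X-100. Syringe held 78.5 µM compound in matching buffer; twenty 10 µL injections. Buffer-only titration subtracted as background; single-site fit gave Kd and stoichiometry.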

Blood [19] = assay: Inhibition of TXB2 production in human whole blood assay; type: functional, tissue-based; method in brief: as §1
Blood [20] = assay: Inhibition of PGE2 production in human whole blood assay; type: functional, tissue-based; method in brief: as §1
[21] = Inhibition of cPLA2-alpha in Sprague-Dawley rat whole blood assay in presence of A23187; type: tissue-based
Method in brief: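 Heparinized blood from male Sprague-Dawley rats, taken by cardiac puncture. Preincubated 15 min at 37 °C with compound in DMSO, then stimulated 10 min at 37 °C with 5 µM A23187 (final). Stopped with 20 mM EDTA; plasma precipitated with cold methanol at −80 °C. TXB2 measured by immunoassay; IC50 values averaged from at least two independent runs.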

Rattus norvegicus [22] = assay: Antiinflammatory activity against carrageenan-induced paw edema in Sprague-Dawley rat assessed as decrease in paw volume at 25 mg/kg, po administered through Phosal formulation; type: functional; design: scale not given: the % may be the effect or the level left; method in brief: as §5
Blood [23] = assay: Inhibition of PGF2-alpha production in human whole blood assay; type: functional, tissue-based; method in brief: as §1
Rattus norvegicus [24] = assay: Antiinflammatory activity against carrageenan-induced paw edema in Sprague-Dawley rat decrease in paw volume at 10 mg/kg, po administered through MC/TW formulation; type: functional; design: scale not given: the % may be the effect or the level left; method in brief: as §5
[25] = target: T1, Prostaglandin G/H synthase 2 (Homo sapiens) (UniProt P35354); assay: Inhibition of COX2 at 100 uM
T1 sequence (whole entry): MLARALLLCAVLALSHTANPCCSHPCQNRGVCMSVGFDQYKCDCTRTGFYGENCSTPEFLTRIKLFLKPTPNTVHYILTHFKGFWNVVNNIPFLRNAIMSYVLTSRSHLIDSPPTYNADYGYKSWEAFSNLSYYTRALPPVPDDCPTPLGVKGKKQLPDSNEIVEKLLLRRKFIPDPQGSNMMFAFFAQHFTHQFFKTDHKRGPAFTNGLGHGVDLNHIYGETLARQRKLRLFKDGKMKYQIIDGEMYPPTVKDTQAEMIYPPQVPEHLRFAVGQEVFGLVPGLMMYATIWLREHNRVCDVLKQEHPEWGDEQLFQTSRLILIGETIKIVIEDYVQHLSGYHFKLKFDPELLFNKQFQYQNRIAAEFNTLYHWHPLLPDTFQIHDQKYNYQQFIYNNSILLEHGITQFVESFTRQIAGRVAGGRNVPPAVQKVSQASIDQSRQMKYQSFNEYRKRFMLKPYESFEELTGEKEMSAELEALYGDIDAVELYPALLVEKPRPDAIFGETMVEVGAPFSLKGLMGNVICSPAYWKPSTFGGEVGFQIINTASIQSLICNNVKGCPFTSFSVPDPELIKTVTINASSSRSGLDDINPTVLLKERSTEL

[26] = target: Prostaglandin G/H synthase 1 (Homo sapiens) (UniProt P23219); assay: Inhibition of COX1 at 100 uM
Rattus norvegicus [27] = assay: Antiinflammatory activity against carrageenan-induced paw edema in Sprague-Dawley rat administered through MC/TW formulation; type: functional; method in brief: as §5

Chain of Prostaglandin G/H synthase 1 (Homo sapiens) (P23219 whole entry): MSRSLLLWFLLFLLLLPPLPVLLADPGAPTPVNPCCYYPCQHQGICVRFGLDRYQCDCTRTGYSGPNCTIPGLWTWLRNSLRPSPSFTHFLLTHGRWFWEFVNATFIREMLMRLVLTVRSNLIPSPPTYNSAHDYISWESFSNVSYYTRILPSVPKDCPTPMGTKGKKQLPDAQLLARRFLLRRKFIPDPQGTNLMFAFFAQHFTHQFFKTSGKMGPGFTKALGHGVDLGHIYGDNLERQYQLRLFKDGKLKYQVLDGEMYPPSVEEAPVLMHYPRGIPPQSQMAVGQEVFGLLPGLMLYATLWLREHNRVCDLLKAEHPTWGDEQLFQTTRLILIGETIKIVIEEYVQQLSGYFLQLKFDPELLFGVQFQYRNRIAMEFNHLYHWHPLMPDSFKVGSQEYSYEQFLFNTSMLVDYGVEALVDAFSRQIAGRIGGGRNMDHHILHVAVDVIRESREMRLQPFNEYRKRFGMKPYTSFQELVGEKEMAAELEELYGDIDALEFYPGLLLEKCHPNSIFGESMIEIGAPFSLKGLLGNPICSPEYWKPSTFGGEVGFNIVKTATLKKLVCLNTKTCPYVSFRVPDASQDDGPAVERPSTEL

clearance [1]: 1.4 mL/min/kg | IC50 (Blood [2]): 82 nM | bioavailability [4]: 13% | bioavailability [5]: 13% | clearance [8]: 14 mL/min/kg | bioavailability [9]: 16% | Selectivity ratio [12]: > 1000 | Selectivity ratio [13]: > 1000 | bioavailability [14]: 5% | IC50 [16]: 65 nM | Kd [18]: 80 nM | IC50 (Blood [19]): 120 nM | IC50 (Blood [20]): 60 nM | IC50 [21]: 100 nM | IC50 (Blood [23]): 110 nM | inhibition [25]: 9.9% | inhibition [26]: 45%
SMILES: O=C(O)c1ccc(CCCc2c(CCNS(=O)(=O)c3c(F)cccc3C(F)(F)F)n(C(c3ccccc3)c3ccccc3)c3ccc(Cl)cc23)cc1
Activity (Ovis aries [3]): 68% | Activity (Ovis aries [6]): 29% | Activity (Ovis aries [7]): 379% | Activity (Ovis aries [10]): 29% | Activity (Rattus norvegicus [11]): 44% | Activity (Ovis aries [15]): 346% | Activity (Ovis aries [17]): 431% | Activity (Rattus norvegicus [22]): 16% | Activity (Rattus norvegicus [24]): 34% | ED50 (Rattus norvegicus [27]): < 10 mg/kg
